Results as given in the RNAGym collection of RNA variant scans (doi:10.1126/science.aae0568).
Variants at the floor of the assay were thinned out.

B1: tRNA (parent)
chain: GUUCCGUUGGCGUAAUGGUAACGCGUCUCCCUCCUAAGGAGAAGACUGCGGGUUCGAGUCCCGUACGGAACG

Variants of: B1
Test: yeast fitness relative to wild type (ratio to wild type); higher = fitter; tRNA-Arg(CCU), competitive growth, 37 C, YPD
In short: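 Genotype frequency changes were the basis for Darwinian fitness relative to wild type. The frequencies came from 100-nucleotide paired-end sequencing of gene amplicons from the start population and each end population of pooled yeast strains with tRNA-Arg(CCU) gene variants at the native locus. Competition ran in YPD at 37°C for 24 hours in six replicates, genotypes needed ≥ 100 starting reads, and estimates < 0.5 were set to 0.5.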

Variant | yeast fitness
U7G G48A C62U | 0.628
U7G G25C G58C | 0.558
U8A C24U A40U A42C A45U C61U | ≤ 0.5
U8A A65C A70U | 0.525
U8A G17A U19C | 0.586
U8A C11A C27U | 0.546
U7G U16G C61U | ≤ 0.5
U8A G18C G41A | ≤ 0.5
U8A C66G G68C | ≤ 0.5
U8A A21C A42U G50A | ≤ 0.5
U8A C31G A42C C55U G68A | ≤ 0.5
U7G U47C | 0.845
U7G G12A G25A C33G G58A G67A | ≤ 0.5
U7G U54C C55G | ≤ 0.5
U8A U13A A14C U16A G67A | 0.584
U8A G12A | 0.824
U8A C30A A65G | 0.543
U8A G25C A37C A65C | ≤ 0.5
U7G U13C G52A A57C A65C | ≤ 0.5
U8A U13A G18C C24G U32G G58U | ≤ 0.5
U8A C29U C34U C49A G67A | ≤ 0.5
U8A C27G G39A C46U G67A | ≤ 0.5
U8A A20G C33A A57G | ≤ 0.5
U8A U19C A21C C66U | ≤ 0.5

Variant | yeast fitness
U8C A21C C27U C49U G58C C61A A65U | ≤ 0.5
U8A C46U A57C | 0.635
U8A C11A A14G C24A C29A C34U C61G A65C | ≤ 0.5
U7G G12C G23C C29G C60A | ≤ 0.5
U8A A14C C49G A70U | 0.515
U7G G48A | 0.847
U8A G51A | 0.63
U8C A15C | 0.848
U8A A40C C46U G52A | ≤ 0.5
U8A G17A C22U | 0.607
U8A C11U C31G G38C A40C G56A | ≤ 0.5
U8A G38A A40C C49U U54C C60G | ≤ 0.5
U8A G10C A20U G41U C62U G68C | 0.799
U8A U26C | 0.646
U8A U26A | 0.733
U8A U26G | 0.666
U8A C22G C55G | 0.651
U7G G58A | 0.942
U8A C11U C46U | ≤ 0.5
U8C A14G G68A | 0.534
U8A A36U G48C | 0.668
U8A G25A C29G A37C A65U | ≤ 0.5
U8C A15U U28A C33G | ≤ 0.5
U8A C27A A37U A57U | ≤ 0.5

Variant | yeast fitness
U8A G52A G56C | 0.841
U8A G18A G67U A69C | ≤ 0.5
U8A A36C U53C | ≤ 0.5
U8A G25C U35A | ≤ 0.5
U8A G12A G44A C60U G67C | ≤ 0.5
U7G G9A C31G C33U A36G | ≤ 0.5
U8A C22U A69C A70C | 0.595
U8A A15C A21G C27U C46U A70G | ≤ 0.5
U8C A21U U53G A57C | ≤ 0.5
U8C A15C A45C | 0.674
U8C A40C C55G | ≤ 0.5
U7G U64A | 0.971
U8A C24G | ≤ 0.5
U8A C24A | 0.624
U8A G25A A40C C46U | 0.598
U8A U26C A43U C55U | ≤ 0.5
U8A A42U C62G | ≤ 0.5
U8A | 0.741
U8C | 1.03
U8A C29U C33U U53A U59G | ≤ 0.5
U8A A40G A42U A45U U59G | ≤ 0.5
U8C A20G A65G G68A | ≤ 0.5
U8A U28A C31G C60A | ≤ 0.5
U8A C24U A40C A42C A45U | ≤ 0.5

Variant | yeast fitness
U8C A15G G25C A45U | 0.684
U8A C29G A40G G63A | ≤ 0.5
U8C A15C G41A G52C | ≤ 0.5
U8C A14G U32A | 0.538
U7G G18A G48A | ≤ 0.5
U8A C61A G67C | 0.561
U8A G9C U47A G68C | ≤ 0.5
U8A C11U G25C G39C | ≤ 0.5
U8C A20U A57G | ≤ 0.5
U8A A14C C31A G41C C49A G56A G63A G67A | ≤ 0.5
U8C A20G C33A G44A C61U | ≤ 0.5
U8C A15U C22U A40C G48C U54C C62U | 0.557
U8A U19C A36U | ≤ 0.5
U8A A15C A20C U28C | ≤ 0.5
U8A G17A C24U | 0.95
U7G G25A C49G | 0.542
U8A C22G A36U | ≤ 0.5
U8A C24A U28C G56A | 0.556
U8A C24G G41C A65G | ≤ 0.5
U8A G41A A69U | ≤ 0.5
U8A G9A A37U C46U C61U C66U | ≤ 0.5
U8A A40C C46U | ≤ 0.5
U8A C11U A20C | ≤ 0.5
U8A C31A C33G | 0.542

Variant | yeast fitness
U8A A69C | 0.915
U8A A69U | 0.719
U8A A69G | 0.604
U8C A42G G68A | 0.63
U8C A14U C22G C30U | 0.581
U7G U8G A15C | 0.543
U8A A21C G56C | ≤ 0.5
U7G G12A | 0.816
U7G U28A | 0.704
U8A C11U U19C C46A C66U | 0.578
U8A G48A | 0.666
U8A C34A A65U | ≤ 0.5
U7G U54C C66A | ≤ 0.5
U8A C11U A20C A70U | ≤ 0.5
U7G G9A C31G A36G | 0.576
U8A A42U U47C C55G | ≤ 0.5
U8A C24U U47C | 0.575
U8A G18A | 0.578
U8A G12A C22A C31G A65C | ≤ 0.5
U8A U47C A57C U64C | ≤ 0.5
U8A C62U | 0.7
U8C A20G C66U | 0.624
U8A C27U A43U | ≤ 0.5
U7G G12A U13C C33U C34U A42C G50A | ≤ 0.5

Variant | yeast fitness
U7G U35G | 0.536
U8A A15G C27A | 0.549
U8C A37C | 0.892
U7G U19A C34U C66U | 0.588
U8A G52C | ≤ 0.5
U8A G38A | 0.652
U8A A14G C24G A45C | 0.632
U8A A70U | 0.813
U8A C33U G67A | ≤ 0.5
U8A A43C G44C | ≤ 0.5
U8A A20U C31U A45G | ≤ 0.5
U8A C24A C30U C31U G48C | 0.58
U8C A14C C27G C46G A65G | ≤ 0.5
U8C A14U C30A C66U A70G | 0.546
U8A G50C G56A | ≤ 0.5
U8A A14C C31A G41C C49A G56A A70C | 0.533
U8A C34U U35A C46U A70U | ≤ 0.5
U8A G10C C11U C24U A42C U47C | 0.777
U8A A20C A43U A69C | ≤ 0.5
U8A C31U C60A C62G A70C | ≤ 0.5
U8A A15U C22G C31U A57C U64A G68A | ≤ 0.5
U7G G44A C61U | 0.689
U8A C22U G56A U59A | ≤ 0.5
U8A G12A A14C A57U G67C | ≤ 0.5

Variant | yeast fitness
U8A G18A C30G A40C U47C G52A | ≤ 0.5
U8A U59C | 0.748
U7G U54C | 0.905
U7G G12A U13A | 0.565
U8C A20G C61G | ≤ 0.5
U8A C31U A37G | ≤ 0.5
U8C A36G | 0.865
U8A G9A C60G | ≤ 0.5
U7G G23C U54A A57C A70U | ≤ 0.5
U8C A14U C30A C61U C62A A70G | 0.532
U8A G18C G25C A57U C60U C61A | ≤ 0.5
U8C A21U C24A | ≤ 0.5
U8A C34G A37U A42U A57G | ≤ 0.5
U8A G44A U64C C66A | ≤ 0.5
U8A A14C C24U U35A G63A | 0.803
U8C A42G C49G C62A | ≤ 0.5
U8C A15C C31A | ≤ 0.5
U8A A15U C61U | ≤ 0.5
U8C A14C C33A C46A | ≤ 0.5
U8A A15U C27G A36G A70C | ≤ 0.5
U8A G9A G67A | 0.553
U8C A40G C55U A65C | ≤ 0.5
U8A A40C | 0.774
